From ChEMBL document CHEMBL1124498
Values joined by “and” are separate entries in the source; they are usually repeats but may differ in a detail not shown here. Identical values can stand only once. One block for each molecule: values may come before it.

What was measured:
[1] = test system: aldehyde dehydrogenase (Saccharomyces cerevisiae); assay: In vitro inhibition of yeast aldehyde dehydrogenase; set-up: concentration or dose not given beside the values; settings: concentration not given here
[2] = test system: aldehyde dehydrogenase (Saccharomyces cerevisiae); assay: In vitro inhibition of yeast aldehyde dehydrogenase is evaluated by the formation of NADH
Saccharomyces cerevisiae [3] = assay: In vitro inhibition of yeast aldehyde dehydrogenase at 100 uM concentration of compound
How it was run: (§1)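 Commercial yeast AlDH (0.074 IU) was preincubated 10 min at 0 °C with test agent added in acetone, in 100 mM potassium phosphate pH 7.4 containing 1.0 mM NAD+. Concentration is the final level in this primary mix. A 20-µL aliquot went into 0.5 mM NAD+, 1.0 mM EDTA, 30% glycerol, 80 mM potassium phosphate pH 8.0; reaction started with benzaldehyde (0.6 µmol); NADH read at 340 nm.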

Saccharomyces cerevisiae [4] = assay: In vitro inhibition of yeast […] at 100 uM concentration of compound
Saccharomyces cerevisiae [5] = assay: Inhibition of yeast aldehyde dehydrogenase is evaluated by formation by NADH in vitro at 10 uM concentration of compound
How it was run: as §1

Saccharomyces cerevisiae [6] = assay: In vitro inhibition of yeast […] at 1 uM concentration of compound
Saccharomyces cerevisiae [7] = assay: In vitro inhibition of yeast […] is evaluated by the formation of NADH at 100 uM concentration of compound
How it was run: as §1

Saccharomyces cerevisiae [8] = assay: Inhibition of yeast […] is evaluated by formation by NADH in vitro at 10 uM concentration of compound
How it was run: as §1

[9] = biological target: T1, Aldehyde dehydrogenase, mitochondrial (Rattus norvegicus) (UniProt P11884); assay: Percent inhibition of class II aldehyde dehydrogenase in vitro in osmotically disrupted rat liver mitochondria; settings: concentration not given here
T1 sequence (whole entry): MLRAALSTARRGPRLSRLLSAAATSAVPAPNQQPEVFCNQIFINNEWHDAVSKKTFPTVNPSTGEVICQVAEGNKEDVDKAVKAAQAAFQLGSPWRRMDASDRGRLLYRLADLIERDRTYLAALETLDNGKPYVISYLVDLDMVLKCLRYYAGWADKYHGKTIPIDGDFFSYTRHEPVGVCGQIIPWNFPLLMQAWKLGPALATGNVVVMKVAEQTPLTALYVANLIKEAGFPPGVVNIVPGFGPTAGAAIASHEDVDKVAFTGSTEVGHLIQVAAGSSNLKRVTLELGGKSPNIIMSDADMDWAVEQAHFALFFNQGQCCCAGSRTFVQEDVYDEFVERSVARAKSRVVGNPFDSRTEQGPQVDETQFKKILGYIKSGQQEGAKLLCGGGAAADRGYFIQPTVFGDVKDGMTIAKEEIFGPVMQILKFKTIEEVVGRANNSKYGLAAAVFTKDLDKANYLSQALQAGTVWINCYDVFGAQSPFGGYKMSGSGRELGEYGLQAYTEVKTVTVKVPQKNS
How it was run: (§2)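 Liver mitochondria from overnight-fasted male rats (200–250 g), osmotically disrupted by leaving sucrose out of the medium. Preincubated 5 min at 37 °C, then acetaldehyde (200 nmol) added for 5 min. HClO4 quench; head-space GC; Lowry protein.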

[10] = biological target: T1, Aldehyde dehydrogenase, mitochondrial (Rattus norvegicus); assay: Inhibition of class II aldehyde dehydrogenase in vitro in osmotically disrupted rat liver mitochondria assayed by nmol of acetaldehyde oxidized/min.mg of protein
How it was run: as §2

[11] = biological target: T1, Aldehyde dehydrogenase, mitochondrial (Rattus norvegicus); assay: Percent inhibition of class II aldehyde dehydrogenase in vitro in intact rat liver mitochondria; settings: concentration not given here
How it was run: (§3)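 Mitochondria from overnight-fasted male rats (200–250 g). Preincubated 5 min at 37 °C, then acetaldehyde (200 nmol) added for 5 min. Quenched with cold HClO4; acetaldehyde loss read by head-space GC; Lowry protein.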

[12] = biological target: T1, Aldehyde dehydrogenase, mitochondrial (Rattus norvegicus); assay: Inhibition of class II aldehyde dehydrogenase in vitro in intact rat liver mitochondria assayed by nmol of acetaldehyde oxidized/min.mg of protein
How it was run: as §3

SMILES: CCCN(C)C(=O)NS(=O)(=O)c1ccc(Cl)cc1
inhibition [1]: 0%
ALDH activity (NADH formation rate) [2]: 15 nM/min

SMILES: CCN(C(=O)NC(C)(C)C)S(=O)(=O)c1ccc(Cl)cc1
inhibition [1]: 97.3%
ALDH activity (NADH formation rate) [2]: 2.7 nM/min

SMILES: CCCOC(=O)N(CC)S(=O)(=O)c1ccc(Cl)cc1
inhibition [1]: 1.4%
ALDH activity (NADH formation rate) [2]: 14.6 nM/min

SMILES: CCCNC(=O)N(C(C)C)S(=O)(=O)c1ccc(Cl)cc1
inhibition [1]: 100%
ALDH activity (NADH formation rate) [2]: 0 nM/min

SMILES: O=C=NC1CCCCC1
inhibition (Saccharomyces cerevisiae [3]): 100%
inhibition (Saccharomyces cerevisiae [4]): 96.5%
AIDH activity (Saccharomyces cerevisiae [5]): 0.5 nM/min
inhibition (Saccharomyces cerevisiae [6]): 12.1%
AIDH activity (Saccharomyces cerevisiae [7]): 0 nM/min
AIDH activity (Saccharomyces cerevisiae [8]): 12.4 nM/min

SMILES: CCCN=C=O
inhibition (Saccharomyces cerevisiae [4]): 100% and 98.5%
inhibition (Saccharomyces cerevisiae [6]): 8.8%
AIDH activity (Saccharomyces cerevisiae [7]): 0 nM/min

SMILES: CCCCN=C=O
inhibition (Saccharomyces cerevisiae [3]): 100%
inhibition (Saccharomyces cerevisiae [4]): 98.9%
AIDH activity (Saccharomyces cerevisiae [5]): 0.2 nM/min
inhibition (Saccharomyces cerevisiae [6]): 20.8%
AIDH activity (Saccharomyces cerevisiae [7]): 0 nM/min
AIDH activity (Saccharomyces cerevisiae [8]): 11.2 nM/min

SMILES: CCCNC(=O)NS(=O)(=O)c1ccc(Cl)cc1
inhibition [9]: 0%
AlDH activity [10]: 73.8 nmol/min/mg
inhibition [11]: 0%
AIDH activity [12]: 28.3 nM/min

Second part, the molecule after the results:

inhibition [1]: 100%
ALDH activity (NADH formation rate) [2]: 0 nM/min
SMILES: CCCCN(C(=O)NCCC)S(=O)(=O)c1ccc(Cl)cc1

inhibition [1]: 100%
ALDH activity (NADH formation rate) [2]: 0 nM/min
SMILES: CCCNC(=O)N(CC(C)C)S(=O)(=O)c1ccc(Cl)cc1

inhibition [1]: 100%
ALDH activity (NADH formation rate) [2]: 0 nM/min
SMILES: CCCNC(=O)N(CC(C)(C)C)S(=O)(=O)c1ccc(Cl)cc1

inhibition [9]: 73.7%
inhibition [1]: 99.6%
AIDH activity [10]: 19 nM/min
inhibition [11]: 48.9%
ALDH activity (NADH formation rate) [2]: 0.6 nM/min
AIDH activity [12]: 13.4 nM/min
SMILES: CCCNC(=O)N(C)S(=O)(=O)c1ccc(Cl)cc1

inhibition [1]: 98.6%
ALDH activity (NADH formation rate) [2]: 1.4 nM/min
SMILES: CCCNC(=O)N(CC)S(=O)(=O)c1ccc(Cl)cc1

inhibition [1]: 91.1%
ALDH activity (NADH formation rate) [2]: 1.3 nM/min
SMILES: CCCNC(=O)N(CCC)S(=O)(=O)c1ccc(Cl)cc1

inhibition [1]: 100%
ALDH activity (NADH formation rate) [2]: 0 nM/min
SMILES: CCCNC(=O)N(C(C)(C)C)S(=O)(=O)c1ccc(Cl)cc1
